# Measurements as given in ChEMBL document CHEMBL1133983, “Antiprotozoal and cytotoxicity evaluation of sulfonamide and urea analogues of quinacrine” (Bioorg Med Chem Lett, 2001).
# Tested on: Plasmodium falciparum
# Assay: Antiparasitic activity for Plasmodium falciparum 3D7
# Assay type: functional
# Conditions: read-out: ED50 (the source's name)
# In short: (§1)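 Growth of P. falciparum in human red blood cells was measured by [³H]-hypoxanthine incorporation over 48 h. 3D7 is the chloroquine-sensitive strain and K1 the chloroquine-resistant strain.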
row,Compound,EC50
1,COc1ccc2nc3cc(Cl)ccc3c(NCCNS(=O)(=O)c3ccc4ccccc4c3)c2c1,0.025 µg/mL
2,COc1ccc2nc3cc(Cl)ccc3c(NCCCCCCNC(=O)NCc3ccccc3)c2c1,0.14 µg/mL
3,CCN(CC)CCCC(C)Nc1ccnc2cc(Cl)ccc12 (stereo unspecified) [CHLOROQUINE],0.002 µg/mL
4,COc1ccc2nc3cc(Cl)ccc3c(NCCCCNS(=O)(=O)c3ccc4ccccc4c3)c2c1,0.033 µg/mL
5,COc1ccc2nc3cc(Cl)ccc3c(NCCCNC(=O)NCc3ccccc3)c2c1,0.0005 µg/mL
6,COc1ccc2nc3cc(Cl)ccc3c(NCCCNS(=O)(=O)c3ccc4ccccc4c3)c2c1,0.01 µg/mL
7,COc1ccc2nc3cc(Cl)ccc3c(NCCNC(=O)NCc3ccccc3)c2c1,0.069 µg/mL
8,COc1ccc2nc3cc(Cl)ccc3c(NCCCCNC(=O)NCc3ccccc3)c2c1,0.0013 µg/mL

# Tested on: Trypanosoma brucei
# Assay: Anti parasitic activity against Trypanosoma brucei
# Assay type: functional
# Conditions: read-out: ED50 (the source's name)
row,Compound,EC50
1,COc1ccc2nc3cc(Cl)ccc3c(NCCNS(=O)(=O)c3ccc4ccccc4c3)c2c1,0.47 µg/mL
2,COc1ccc2nc3cc(Cl)ccc3c(NCCCCCCNC(=O)NCc3ccccc3)c2c1,0.46 µg/mL
3,COc1ccc2nc3cc(Cl)ccc3c(NCCCCNS(=O)(=O)c3ccc4ccccc4c3)c2c1,0.12 µg/mL
4,COc1ccc2nc3cc(Cl)ccc3c(NCCCNC(=O)NCc3ccccc3)c2c1,0.083 µg/mL
5,COc1ccc2nc3cc(Cl)ccc3c(NCCCNS(=O)(=O)c3ccc4ccccc4c3)c2c1,0.078 µg/mL
6,N=C(N)c1ccc(OCCCCCOc2ccc(C(=N)N)cc2)cc1 [PENTAMIDINE],0.0002 µg/mL
7,COc1ccc2nc3cc(Cl)ccc3c(NCCNC(=O)NCc3ccccc3)c2c1,0.42 µg/mL
8,COc1ccc2nc3cc(Cl)ccc3c(NCCCCNC(=O)NCc3ccccc3)c2c1,0.043 µg/mL

# Tested on: Plasmodium falciparum
# Assay: Anti parasitic activity for Plasmodium falciparum K1
# Assay type: functional
# Conditions: read-out: ED50 (the source's name)
# In short: as §1
row,Compound,EC50
1,CCN(CC)CCCC(C)Nc1ccnc2cc(Cl)ccc12 (stereo unspecified) [CHLOROQUINE],0.15 µg/mL
2,COc1ccc2nc3cc(Cl)ccc3c(NCCCNC(=O)NCc3ccccc3)c2c1,0.015 µg/mL

# Target: T1, Glutathione reductase, mitochondrial (Homo sapiens, UniProt P00390)
# T1 sequence (P00390 whole entry): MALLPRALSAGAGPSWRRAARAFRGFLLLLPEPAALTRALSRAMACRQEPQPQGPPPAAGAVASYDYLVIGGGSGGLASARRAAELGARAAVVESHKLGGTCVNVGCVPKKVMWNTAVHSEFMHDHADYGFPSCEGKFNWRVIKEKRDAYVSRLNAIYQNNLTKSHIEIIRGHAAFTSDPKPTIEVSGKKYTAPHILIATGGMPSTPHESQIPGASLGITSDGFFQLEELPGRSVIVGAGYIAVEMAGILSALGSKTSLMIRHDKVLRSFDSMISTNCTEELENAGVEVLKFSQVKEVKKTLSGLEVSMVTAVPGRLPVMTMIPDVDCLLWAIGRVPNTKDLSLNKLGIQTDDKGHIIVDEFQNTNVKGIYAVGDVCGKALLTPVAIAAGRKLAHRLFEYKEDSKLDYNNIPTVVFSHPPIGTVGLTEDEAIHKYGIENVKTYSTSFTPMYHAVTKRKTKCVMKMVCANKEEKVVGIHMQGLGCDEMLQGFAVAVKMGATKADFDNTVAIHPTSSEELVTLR
# Assay: Inhibitory concentration against human Glutathione reductase was determined
# Conditions: not given
# In short: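 Human glutathione reductase purified from erythrocytes (42.3 mU) was run spectrophotometrically at 25 °C in 40 mM HEPES pH 7.5 with 1 mM EDTA and NADPH. It was preincubated with NADPH for 10 min, inhibitor was added at varying concentrations in DMSO (1% v/v final), and glutathione disulfide was then added.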
row,Compound,IC50
1,COc1ccc2nc3cc(Cl)ccc3c(NCCNS(=O)(=O)c3ccc4ccccc4c3)c2c1,9.9 µM
2,COc1ccc2nc3cc(Cl)ccc3c(NCCCCCCNC(=O)NCc3ccccc3)c2c1,17.1 µM
3,COc1ccc2nc3cc(Cl)ccc3c(NCCCCNS(=O)(=O)c3ccc4ccccc4c3)c2c1,13.9 µM
4,COc1ccc2nc3cc(Cl)ccc3c(NCCCNC(=O)NCc3ccccc3)c2c1,44.7 µM
5,CCN(CC)CCCC(C)Nc1c2ccc(Cl)cc2nc2ccc(OC)cc12 (stereo unspecified) [QUINACRINE],> 1000 µM
6,COc1ccc2nc3cc(Cl)ccc3c(NCCCNS(=O)(=O)c3ccc4ccccc4c3)c2c1,27.2 µM
7,COc1ccc2nc3cc(Cl)ccc3c(NCCNC(=O)NCc3ccccc3)c2c1,27.2 µM
8,COc1ccc2nc3cc(Cl)ccc3c(NCCCCNC(=O)NCc3ccccc3)c2c1,55.8 µM

# Tested on: not listed separately
# Assay: Ratio of Inhibitory activity against glutathione reductase and inhibitory activity against trypanothione reductase was determined
# Conditions: not given
row,Compound,Selectivity
1,COc1ccc2nc3cc(Cl)ccc3c(NCCNS(=O)(=O)c3ccc4ccccc4c3)c2c1,1.7
2,COc1ccc2nc3cc(Cl)ccc3c(NCCCCCCNC(=O)NCc3ccccc3)c2c1,1.5
3,COc1ccc2nc3cc(Cl)ccc3c(NCCCCNS(=O)(=O)c3ccc4ccccc4c3)c2c1,2.8
4,COc1ccc2nc3cc(Cl)ccc3c(NCCCNC(=O)NCc3ccccc3)c2c1,3.4
5,CCN(CC)CCCC(C)Nc1c2ccc(Cl)cc2nc2ccc(OC)cc12 (stereo unspecified) [QUINACRINE],> 7.5
6,COc1ccc2nc3cc(Cl)ccc3c(NCCCNS(=O)(=O)c3ccc4ccccc4c3)c2c1,8.2
7,COc1ccc2nc3cc(Cl)ccc3c(NCCNC(=O)NCc3ccccc3)c2c1,1.4
8,COc1ccc2nc3cc(Cl)ccc3c(NCCCCNC(=O)NCc3ccccc3)c2c1,3.6

# Tested on: Trypanosoma cruzi
# Assay: Anti parasitic activity against Trypanosoma cruzi
# Assay type: functional
# Conditions: read-out: ED50 (the source's name)
# In short: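 In vitro test against intracellular amastigotes of T. cruzi grown in murine macrophages.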
row,Compound,EC50
1,c1ccc2[nH]cnc2c1 [BENZIMIDAZOLE],12.4 µg/mL

# Tested on: KB
# Assay: Toxicity of the quinacrine derivatives was determined against the KB cell line in comparison to podophyllotoxin
# Assay type: functional
# Conditions: Homo sapiens, read-out: ED50 (the source's name)
row,Compound,EC50
1,COc1ccc2nc3cc(Cl)ccc3c(NCCNS(=O)(=O)c3ccc4ccccc4c3)c2c1,2.7 µg/mL
2,COc1ccc2nc3cc(Cl)ccc3c(NCCCCCCNC(=O)NCc3ccccc3)c2c1,4.3 µg/mL
3,COc1ccc2nc3cc(Cl)ccc3c(NCCCCNS(=O)(=O)c3ccc4ccccc4c3)c2c1,0.4 µg/mL
4,COc1ccc2nc3cc(Cl)ccc3c(NCCCNC(=O)NCc3ccccc3)c2c1,0.7 µg/mL
5,COc1ccc2nc3cc(Cl)ccc3c(NCCCNS(=O)(=O)c3ccc4ccccc4c3)c2c1,0.4 µg/mL
6,COc1ccc2nc3cc(Cl)ccc3c(NCCNC(=O)NCc3ccccc3)c2c1,4.1 µg/mL
7,COc1cc([C@@H]2c3cc4c(cc3[C@H](O)[C@H]3COC(=O)[C@H]23)OCO4)cc(OC)c1OC [PODOFILOX],0.008 µg/mL
8,COc1ccc2nc3cc(Cl)ccc3c(NCCCCNC(=O)NCc3ccccc3)c2c1,0.8 µg/mL

# Tested on: Leishmania donovani
# Assay: Anti parasitic activity against Leishmania donovani (cultured in murine macrophages)
# Assay type: functional
# Conditions: not given
row,Compound,ED50
1,Pentostam,8.9 µg/mL

# Same assay, conditions: read-out: ED50 (the source's name)
row,Compound,EC50
1,COc1ccc2nc3cc(Cl)ccc3c(NCCNS(=O)(=O)c3ccc4ccccc4c3)c2c1,5.8 µg/mL
2,COc1ccc2nc3cc(Cl)ccc3c(NCCCCCCNC(=O)NCc3ccccc3)c2c1,5.8 µg/mL
3,COc1ccc2nc3cc(Cl)ccc3c(NCCCCNS(=O)(=O)c3ccc4ccccc4c3)c2c1,3.3 µg/mL
4,COc1ccc2nc3cc(Cl)ccc3c(NCCCNC(=O)NCc3ccccc3)c2c1,1.9 µg/mL
5,COc1ccc2nc3cc(Cl)ccc3c(NCCCNS(=O)(=O)c3ccc4ccccc4c3)c2c1,1.9 µg/mL
6,COc1ccc2nc3cc(Cl)ccc3c(NCCNC(=O)NCc3ccccc3)c2c1,10.7 µg/mL
7,COc1ccc2nc3cc(Cl)ccc3c(NCCCCNC(=O)NCc3ccccc3)c2c1,1.9 µg/mL

# Target: Trypanothione reductase (Trypanosoma cruzi, UniProt P28593)
# Sequence (P28593 whole entry): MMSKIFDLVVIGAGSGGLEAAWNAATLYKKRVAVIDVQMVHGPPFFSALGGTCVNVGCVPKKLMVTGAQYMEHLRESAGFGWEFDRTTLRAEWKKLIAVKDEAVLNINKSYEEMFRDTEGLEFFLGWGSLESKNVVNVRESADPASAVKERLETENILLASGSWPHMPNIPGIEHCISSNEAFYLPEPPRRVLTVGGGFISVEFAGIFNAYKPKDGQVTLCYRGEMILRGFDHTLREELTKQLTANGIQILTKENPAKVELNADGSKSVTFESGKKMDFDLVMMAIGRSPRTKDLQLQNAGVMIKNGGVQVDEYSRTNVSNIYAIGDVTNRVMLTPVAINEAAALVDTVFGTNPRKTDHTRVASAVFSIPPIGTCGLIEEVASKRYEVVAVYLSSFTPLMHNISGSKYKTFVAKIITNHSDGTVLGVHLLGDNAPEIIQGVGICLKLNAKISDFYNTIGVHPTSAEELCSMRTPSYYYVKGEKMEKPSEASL
# Assay: Inhibitory concentration against trypanothione reductase was determined
# Conditions: not given
# In short: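 Recombinant T. cruzi trypanothione reductase (128 mU) was followed spectrophotometrically at 25 °C in 40 mM HEPES pH 7.5 with 1 mM EDTA and NADPH. Enzyme and NADPH were preincubated for 10 min at 25 °C, inhibitor was added at varying concentrations in DMSO (1% v/v final), and the reaction was started with Try[SH]2.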
row,Compound,IC50
1,COc1ccc2nc3cc(Cl)ccc3c(NCCNS(=O)(=O)c3ccc4ccccc4c3)c2c1,5.9 µM
2,COc1ccc2nc3cc(Cl)ccc3c(NCCCCCCNC(=O)NCc3ccccc3)c2c1,11.4 µM
3,COc1ccc2nc3cc(Cl)ccc3c(NCCCCNS(=O)(=O)c3ccc4ccccc4c3)c2c1,5 µM
4,COc1ccc2nc3cc(Cl)ccc3c(NCCCNC(=O)NCc3ccccc3)c2c1,13.1 µM
5,CCN(CC)CCCC(C)Nc1c2ccc(Cl)cc2nc2ccc(OC)cc12 (stereo unspecified) [QUINACRINE],133 µM
6,COc1ccc2nc3cc(Cl)ccc3c(NCCCNS(=O)(=O)c3ccc4ccccc4c3)c2c1,3.3 µM
7,COc1ccc2nc3cc(Cl)ccc3c(NCCNC(=O)NCc3ccccc3)c2c1,19.3 µM
8,COc1ccc2nc3cc(Cl)ccc3c(NCCCCNC(=O)NCc3ccccc3)c2c1,15.5 µM

# Tested on: Trypanosoma cruzi
# Assay: Anti parasitic activity against Trypanosoma cruzi (cultured in murine macrophages)
# Assay type: functional
# Conditions: read-out: ED50 (the source's name)
row,Compound,EC50
1,COc1ccc2nc3cc(Cl)ccc3c(NCCNS(=O)(=O)c3ccc4ccccc4c3)c2c1,> 30 µg/mL
2,COc1ccc2nc3cc(Cl)ccc3c(NCCCCCCNC(=O)NCc3ccccc3)c2c1,6.8 µg/mL
3,COc1ccc2nc3cc(Cl)ccc3c(NCCCCNS(=O)(=O)c3ccc4ccccc4c3)c2c1,> 30 µg/mL
4,COc1ccc2nc3cc(Cl)ccc3c(NCCCNC(=O)NCc3ccccc3)c2c1,22 µg/mL
5,COc1ccc2nc3cc(Cl)ccc3c(NCCCNS(=O)(=O)c3ccc4ccccc4c3)c2c1,23.9 µg/mL
6,COc1ccc2nc3cc(Cl)ccc3c(NCCNC(=O)NCc3ccccc3)c2c1,> 30 µg/mL
7,COc1ccc2nc3cc(Cl)ccc3c(NCCCCNC(=O)NCc3ccccc3)c2c1,< 1 µg/mL
